Assay results of several laboratories.
Protocols differ between the studies behind these lines.
Target: Adenosine receptor A3 (ADORA3, Homo sapiens, UniProt P0DMS8)
Sequence (P0DMS8 1-318, as in one of the studies): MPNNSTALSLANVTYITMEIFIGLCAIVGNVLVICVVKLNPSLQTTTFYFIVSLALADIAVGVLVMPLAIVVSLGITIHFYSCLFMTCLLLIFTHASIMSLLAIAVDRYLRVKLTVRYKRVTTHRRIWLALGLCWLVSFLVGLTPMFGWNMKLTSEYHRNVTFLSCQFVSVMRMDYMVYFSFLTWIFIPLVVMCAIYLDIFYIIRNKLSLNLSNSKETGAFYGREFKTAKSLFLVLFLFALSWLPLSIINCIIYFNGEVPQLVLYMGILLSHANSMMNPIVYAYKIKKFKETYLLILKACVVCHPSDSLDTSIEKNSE

| Compound | assay | conditions | Ki [nM] |
| --- | --- | --- | --- |
| NC1C(O)C(n2cnc3c(NCc4cccc(I)c4)ncnc32)C2CC12 (stereo not shown) | ligand displacement, radioligand | cell membranes | 5460 |
| CCCCCN1CCCn2c1nc1c2c(=O)n(C)c(=O)n1C | ligand displacement, radioligand | cell membranes | > 10000 |
| Nc1nc2c(cnn2CCc2ccccc2)c2nc(-c3ccco3)nn12 | ligand displacement in cells, BRET |  | 158 |
| CN1CCCn2c1nc1c2c(=O)n(C)c(=O)n1C | ligand displacement, radioligand | cell membranes | > 10000 |
| Nc1nc2ccc(Cl)cc2c2nc(-c3ccco3)nn12 | ligand displacement in cells, BRET |  | 7.59 |
| O[C@@H]1[C@H](O)[C@@H]2C[C@@H]2[C@H]1n1cnc2c(NCc3cn(C45CC6CC(CC(C6)C4)C5)nn3)nc(Cl)nc21 | ligand displacement, radioligand | cell membranes | 2190 |
| CC(C)=CCNc1ncnc2c1ncn2[C@@H]1O[C@H](CO)[C@@H](O)[C@H]1O | ligand displacement, radioligand | cell membranes | 159 |
| CCNC(=O)C1OC(n2cnc3c(N)nc(NN=CC4CCC=CO4)nc32)C(O)C1O (stereo not shown) | ligand displacement, radioligand |  | 16 |
| O=C(NCCC(c1ccccc1)c1ccccc1)[C@H]1S[C@@H](n2cnc3c(NCc4cccc(I)c4)ncnc32)[C@H](O)[C@@H]1O | ligand displacement, radioligand |  | 116 |
| CNC(=O)[C@@]12C[C@@H]1[C@@H](n1cnc3c(NCc4cn(-c5ccc(C(=O)NCCCF)cc5)nn4)nc(Cl)nc31)[C@H](O)[C@@H]2O | ligand displacement, radioligand | cell membranes | 36.7 |
| COCCOc1ccc(N2CCN(CCn3ncc4c3nc(N)n3nc(-c5ccco5)nc43)CC2)cc1 | ligand displacement, radioligand | cell membranes | > 1000 |
| OC[C@@]12C[C@@H]1[C@@H](n1cnc3c(NC(C4CCCC4)C4CCCC4)nc(Cl)nc31)[C@H](O)[C@@H]2O | ligand displacement, radioligand |  | 4380 |
| CCCCn1c(=O)c2[nH]c(C34CC5CC(CC3C5)C4)nc2n(CCCO)c1=O | ligand displacement, radioligand | cell membranes | > 1000 |
| CNC(=O)[C@@]12C[C@@H]1[C@@H](n1cnc3c(NCc4cn(C56CC7CC(CC(C7)C5)C6)nn4)nc(Cl)nc31)[C@H](O)[C@@H]2O | ligand displacement, radioligand | cell membranes | 38.1 |
| CCCN1CCCn2c1nc1c2c(=O)n(C)c(=O)n1C | ligand displacement, radioligand | cell membranes | > 10000 |
| CNC(=O)[C@@]12C[C@@H]1[C@@H](n1cnc3c(NCc4cccc(Cl)c4)nc(C#Cc4cccc(C(=O)NCCOCCOCCOCCOCCOCCOCCC(=O)N5CCC(c6ccc(-c7cc(C(=O)O)cc8cc(-c9ccc(C(F)(F)F)cc9)ccc78)cc6)CC5)c4)nc31)[C@H](O)[C@@H]2O | ligand displacement in cells, radioligand |  | 3.6 |
